# Experimental data as given in PubChem BioAssay AID1040 (The Scripps Research Institute Molecular Screening Center, 2008).
# The campaign covered roughly 200,000 compounds. About 2,000 (1%) were called active. The full list was thinned out, with actives kept by preference. Values without a mark were called inactive.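 Rule for the calls: active = inhibition above the campaign mean inhibition of all tested compounds plus 3 SD (cut at about 20% in these data); inactive = the rest.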
# Target: Neuropeptide Y receptor type 1 (Homo sapiens) (UniProt P25929)
# Test: NPY-Y1 receptor antagonists, primary screen, cell-based (AID 1040);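 note: 0% = DMSO wells given NPY plus isoproterenol and 100% = isoproterenol alone without NPY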
# Conditions: HEK293-CNG Y1 cells, membrane potential fluorescence; at 3.6 µM; hits give high values; NPY at EC95, then isoproterenol
# Summary of the method: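 System: HEK293 cells with Y1 receptor plus CNG channel / Probe or stimulus: NPY 25 nM then isoproterenol 1 µM plus Ro 20-1724 25 µM / Compound: one concentration, 3.6 µM, in 0.4% DMSO / Schedule: compound incubation 1 h at room temperature, readout 45 min post-stimulation / Measured by: membrane potential fluorescence / Read-out: % inhibition of NPY effect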
# Chain of Neuropeptide Y receptor type 1 (Homo sapiens) (P25929 whole entry, looked up): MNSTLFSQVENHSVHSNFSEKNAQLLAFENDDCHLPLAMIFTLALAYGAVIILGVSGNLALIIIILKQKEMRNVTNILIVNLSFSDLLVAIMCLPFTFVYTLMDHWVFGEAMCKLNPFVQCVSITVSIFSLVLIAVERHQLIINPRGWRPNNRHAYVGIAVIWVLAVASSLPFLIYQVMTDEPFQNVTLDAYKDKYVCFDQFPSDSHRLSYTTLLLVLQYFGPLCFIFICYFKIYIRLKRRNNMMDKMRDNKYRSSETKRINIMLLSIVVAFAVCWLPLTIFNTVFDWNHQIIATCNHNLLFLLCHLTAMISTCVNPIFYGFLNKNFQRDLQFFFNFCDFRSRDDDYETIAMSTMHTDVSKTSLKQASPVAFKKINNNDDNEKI
row,SMILES,inhibition
1,COc1ccc(CC(=O)Nc2ccccc2NC(=O)c2ccco2)cc1OC,0.93%
2,O=C(c1ccc(CSc2ccccc2)cc1)N1CCCCCC1,-0.16%
3,O=C(NCC1CCCO1)c1ccc2ccccc2n1 (centres undefined),2.64%
4,CCCOc1ccc2c3c(c(=O)oc2c1OCCC)CCC3,21.1% (active)
5,O=C(/C=C/c1ccc(OCc2c(F)cccc2Cl)cc1)N1CCOCC1,5.45%
6,O=c1[nH]c2ccccc2s1,1.2%
7,CN(C)CCNC(=O)/C(=C/c1cccc([N+](=O)[O-])c1)NC(=O)c1ccccc1,2.65%
8,Cc1ccc2nc(-c3ccccn3)cc(C(=O)Nc3ccc4c(c3)OCO4)c2c1,31.6% (active)
9,O=C(NCc1ccncc1)NC12CC3CC(CC(C3)C1)C2,-6.14%
10,COC(=O)c1ccc(NC(=S)NN2CCOCC2)cc1,4.27%
11,CCC1(CC)Cc2ccccc2-c2nc3ccccc3c(=O)n21,12.8%
12,COc1cccc(CNCCc2c[nH]c3ccccc23)c1OCc1ccccc1F,21.9% (active)
13,COc1ccc(C(=O)Nc2c(Cl)cc(Cl)cc2C(=O)N2CCC(C)CC2)cc1,7.28%
14,Cc1ccc(N2C(=O)C3CC3C2=O)cc1 (centres undefined),-4.56%
15,COc1ccc2c(c1)C(C)=CC(C)(C)N2C(=O)Nc1ccccc1,13.7%
16,COc1ccc(C(CC(=O)O)NC(=O)Cc2ccccc2)cc1 (centres undefined),-4.05%
17,COc1ccc(C)c(Cn2c(-c3nonc3N)nc3ccccc32)c1,20.2% (active)
18,Cc1ccccc1NC(=O)NC1(C(=O)N2CCCC2)CCCCC1,0.5%
19,CCOC(=O)Nc1ccccc1N1C(=O)c2ccccc2C1=O,-3.15%
20,CCCc1[nH]nc2c1C(c1c(C)nn(-c3ccccc3)c1Cl)C(C#N)=C(N)O2 (centres undefined),-1.69%
21,CCC[C@@H]1C[C@@]1(CCC)[C@@H](NC(=O)c1ccccc1)c1ccc(C(=O)OC)cc1,6.57%
22,COc1ccccc1NC(=O)CCCc1c[nH]c2ccccc12,11.1%
23,CC(=O)c1ccc(NC(=O)c2ccc3c(Cl)c4c(nc3c2)CCCC4)cc1,-4.67%
24,O=C(CCCNS(=O)(=O)c1cccc2nsnc12)NCCN1CCN(c2ccccc2F)CC1,1.63%

row,SMILES,inhibition
1,COc1ccc(/C=N/NC(=O)Cn2cc(C(F)(F)F)ccc2=O)cc1,0.12%
2,Cc1ccc(SCCC(=O)OCC(=O)Nc2ncc(Cl)cc2Cl)cc1,20.4% (active)
3,NS(=O)(=O)c1ccc(N=Cc2ccc(Br)s2)cc1,2.13%
4,O=C(O)/C=C/c1cn(-c2ccccc2)nc1-c1cccs1,3.05%
5,O=C(NCc1ccco1)c1nn2cccnc2c1Cl,1.08%
6,Cc1ccc(OCC(=O)Nc2cccc3c2CCCC3)cc1C,21.6% (active)
7,Cc1cccc(NC(=S)Nc2ccc(Cl)c(Cl)c2)c1,1.7%
8,C/C(=N\N)c1c(-c2ccccc2)c2cc(Br)ccc2[nH]c1=O,-0.69%
9,Cc1cc(C)cc(C(=O)NC(=S)Nc2ccc3[nH]c(=O)[nH]c3c2)c1,6.81%
10,Cn1c(-c2ccccc2)c[n+]2c1CCCCC2,6%
11,CC(=O)Oc1c(C(=O)c2nnc(C)o2)c(=O)n(Cc2ccccc2)c2ccccc12,1.05%
12,COc1ccc(-c2[nH]nc(-c3ccccc3)c2-c2nc3ccccc3[nH]2)cc1,20.3% (active)
13,Cc1ccc(CNC(=O)C2CCCN(S(C)(=O)=O)C2)cc1 (centres undefined),0.15%
14,COc1ccc(CCNc2nc(-c3cccc(NC(C)=O)c3)cs2)cc1OC,6.08%
15,CN(C)CCCCCN(C)Cc1cc2ccccc2o1,22.6% (active)
16,O=C(/C=C/c1ccccc1)Nc1nnc(SCC(=O)c2ccc3ccccc3c2)s1,-1.51%
17,Cc1nonc1C(=O)N/N=C/c1ccc(O)cc1,-0.92%
18,CCOC(=O)CSc1nc2c(sc(=S)n2CCc2ccccc2)c(=O)n1Cc1ccco1,34.8% (active)
19,CO/N=C/c1cn(-c2ccc(Cl)cc2)nn1,-3.05%
20,CC(C)C(c1nnnn1C1CCCC1)N1CCN(c2ccccc2F)CC1 (centres undefined),10.8%
21,O=C(Nn1c(SCc2ccc([N+](=O)[O-])cc2)nc2ccccc2c1=O)c1ccc(F)cc1,3.79%
22,Cc1cccc2cc(CN(Cc3cccs3)C(c3nnnn3C3CCCC3)C(C)C)c(=O)[nH]c12 (centres undefined),14.5%
23,CC(=O)c1cc(-c2ccccc2)n(CCC(=O)NC2CCCCCC2)c1C,2.33%
24,COC(=O)C(C(=O)Nc1cccc(Cl)c1C)C1CCCC1 (centres undefined),5.62%

row,SMILES,inhibition
1,Cc1ccc2nc(-c3ccc(NC(=O)c4cccnc4)cc3)oc2c1,-0.59%
2,CC(=O)NCCC(=O)Nc1nc(C)c(Cc2ccc3c(c2)OCO3)s1,3.53%
3,CCOC(=O)c1nn(-c2cccc(C)c2)cc1C(=O)c1ccccc1,22% (active)
4,Cc1ccc(COc2ccc(/C=N/NC(=O)CN3CCCCC3)cc2)cc1,16.6%
5,C/C(=N/O)c1ccc(N2C(=O)C3C4C=CC(C3C2=O)C2C3C(=O)N(c5ccc(/C(C)=N/O)cc5)C(=O)C3C42)cc1 (centres undefined),20.7% (active)
6,O=C(O)c1ccccc1-c1ccccc1C(=O)Nc1nccs1,2.4%
7,c1ccc(-c2oc3ncnc(N4CCOCC4)c3c2-c2ccccc2)cc1,4.24%
8,CN(C(=O)COc1ccccc1)c1nnc(-c2ccncc2)s1,7.86%
9,N#Cc1c(N)nc2c3c(sc(=N)c2c1N)NC(=O)CC3c1ccccc1Cl (centres undefined),1.18%
10,COc1cc(OC)c(C(=O)Nc2ccccc2-c2ccccc2)cc1OC,2.51%
11,COc1ccccc1NC(=O)COC(=O)Cc1ccc(S(=O)(=O)N2CCCCC2)s1,-4.82%
12,Cc1nc(Nc2ccc(S(=O)(=O)N3CCCC3)cc2)c2nnn(Cc3ccccc3)c2n1,-11%
13,OCCC1CN(Cc2cccc(OC3CCCC3)c2)CCN1Cc1ccsc1 (centres undefined),7.81%
14,CCC(=O)c1c[nH]c(C(=O)NCC2CCCO2)c1 (centres undefined),55.6% (active)
15,Cc1ccc(OCC(=O)NC(C)c2ccccc2)c([N+](=O)[O-])n1 (centres undefined),19.9%
16,CCCCCOC(=O)c1ccc(N2C(=O)C3C4C=CC(C4)C3C2=O)cc1 (centres undefined),-0.77%
17,CCCCc1c(O)nc2n(c1=O)CCS2,20.6% (active)
18,Cc1ccc(C(C(=O)NCc2ccco2)N(CC2CCCO2)C(=O)Cn2nnc3ccccc32)cc1 (centres undefined),2.99%
19,O=C(c1ccccc1)c1ccc(OCC(O)CN2CCCC2)cc1 (centres undefined),20.8% (active)
20,COc1ccc(C(=O)Nc2ccc(F)cc2F)cc1,6.11%
21,O=C(c1cc(-c2ccc(O)cc2)on1)N1CCCc2ccccc21,25.5% (active)
22,Fc1ccc(-c2nnc(CSc3nnc(-c4ccc5c(c4)OCO5)o3)o2)cc1,29.9% (active)
23,Clc1ccccc1-c1cc(COc2ccc3ccccc3c2)no1,25.6% (active)
24,Cc1ccc(S(=O)(=O)N(C)CC(=O)OCC(=O)N2CC(=O)Nc3ccccc32)cc1,1.33%

row,SMILES,inhibition
1,O=C(CC1CCCCC1)NCc1ccc(F)cc1,-0.26%
2,CCOCCCNCc1cc(Br)ccc1OCC,11.8%
3,Cc1ccc(C(=O)N2CCCC(c3ccccc3)=N2)cc1,0.71%
4,O=C(Nc1cccc(Cl)c1)c1cc([N+](=O)[O-])ccc1N1CCN(CCO)CC1,0.17%
5,CC(=O)N(CCCN(C)C)c1nc2ccc(C)cc2s1,-0.43%
6,Cc1cccc(NC(=S)Nc2ccc(Br)cc2)c1,3.74%
7,CC1CN(CCOc2ccccc2[N+](=O)[O-])CC(C)O1 (centres undefined),-1.43%
8,Cc1cccc(-c2ncc(CN3CCC(CO)(CCCc4ccccc4)CC3)cn2)c1,4.93%
9,CC(NC(=S)NC1CCCCC1)C(c1ccccc1)N1CCOCC1 (centres undefined),0.27%
10,O=C(O)CCCCOn1ccnc1,4.94%
11,CCOC1CCCCC1NS(=O)(=O)c1ccc(Cl)cc1 (centres undefined),21.4% (active)
12,CCSC1=NCCN1S(=O)(=O)c1ccc(F)cc1,-1.87%
13,COc1ccc(OC)c(NC(=O)CSc2nc(N)c(-c3ccccc3)c(=O)[nH]2)c1,30.3% (active)
14,CCn1ccnc1CN1CCCC(C(=O)c2ccc3c4c(cccc24)CC3)C1 (centres undefined),3.36%
15,COc1ccc(/C(=N\O)c2nccc3cc(OC)c(OC)cc23)cc1OC,5.85%
16,Cc1ccc(-n2nc3cc(C)c(NC(=O)c4cccnc4)cc3n2)cc1,-4.27%
17,O=S(=O)(O)c1nc2ccccc2n1Cc1ccc(Cl)cc1Cl,-2.49%
18,COc1ccc(-n2nc3c(c2NC(=O)c2ccc(N4C(=O)CCC4=O)cc2)CSC3)cc1,2.78%
19,Cc1nn(C)c(C)c1Sc1ccccc1N,-0.64%
20,Nc1nonc1-c1nc2ccccc2n1Cc1ccc(F)cc1,33.9% (active)
21,CC(C)Cn1c(CN(Cc2ccccc2)Cc2ccccc2)nc2c1c(=O)n(C)c(=O)n2C,13.4%
22,Cc1ccnc(NC(=O)CCC(=O)N(CC(=O)NCc2ccccc2)Cc2ccco2)c1,2.07%
